Consider 36 sequences from the array DNA melting data of Ke et al. (doi:10.1101/2024.01.08.574731).

Data set [1] is described as follows: folding enthalpy; higher = less favourable; fluorescence melt of hairpins on a sequencing array, two-state fit. The settings on record: sodium 0.088 M. Summed up:
(§1)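 Hairpins were imaged by Cy3 fluorescence on a sequenced MiSeq flow cell with annealed Cy3 and quencher oligos, in 50 mM Na-HEPES pH 8.0, 25 mM NaCl, in 2.5 °C steps up to 60 °C. Bootstrapped two-state fits of normalised signals gave melting temperature and folding enthalpy. Four replicates were combined by inverse variance, and fitted temperatures were raised by 9.35 °C to match UV melts.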

Data set [2] is described as follows: melting temperature; fluorescence melt of hairpins on a sequencing array, two-state fit, raised by 9.35 °C to match UV melts. The settings on record: sodium 0.088 M. In outline:
as §1

Regarding GTGGTGCGAAAGCAACAC (((.(((....))).))), in data set [1], the folding enthalpy was -28.8 kcal/mol. Moreover, the Tm in data set [2] came out at 68.9 °C.
On to GTGGTGCGAAAGCACAC (((.(((....)))))), for which the folding enthalpy in data set [1] is -11.5 kcal/mol. Moreover, the Tm in data set [2] came to 53.8 °C.
Take GTGGTGCGAAAGCATCAC (((.(((....))).))): in data set [1], the folding enthalpy is -30.4 kcal/mol. For the same sequence, in data set [2], the Tm worked out at 67 °C.
The like results for GTGGTGGCGAAAGCCCAC (((..(((....)))))) were, in that order, -14.8 kcal/mol and 53.5 °C.
The matching figures for GTGGTGGGAAACCATCGC (.(.(((....))).).): -24.9 kcal/mol and 41.6 °C.
Regarding GTGGTGGGAAACCGCTAC ((.(.((....)).).)), in data set [1], the folding enthalpy was -19.3 kcal/mol. Moreover, the Tm in data set [2] was 46.7 °C.
The matching figures for GTGGTGGGAAACTACCAC (((((.(....).))))): -43.4 kcal/mol and 52.6 °C.
GTGGTTCGAAAGAAGCAC (((.(((....))).))): the folding enthalpy in data set [1] was -41.7 kcal/mol. In data set [2], the Tm came to 60.1 °C.
With GTGGTTGGAAACAGCCAC ((((.((....)).)))), the folding enthalpy in data set [1] was -44.1 kcal/mol. For the same sequence, the Tm in data set [2] worked out at 52.4 °C.
The matching figures for GTGGTTGGAAACAGTCAC (((..((....))..))): -19.4 kcal/mol and 31.2 °C.
The matching figures for GTGGTTGGAAACGACCAC (((((.(....).))))): -41 kcal/mol and 54.7 °C.
The matching figures for GTGTAACGAAAGTTTCAC (((.(((....))).))): -22.9 kcal/mol and 44.9 °C.
As to GTGTACGAAAGTAACAC ((((((....))).))), the folding enthalpy in data set [1] was -30 kcal/mol. In addition, the Tm in data set [2] stood at 49.5 °C.
The like results for GTGTACGAAAGTAACCAC ((((((....)))..))) were, in that order, -15 kcal/mol and 32 °C.
The like results for GTGTACGAAAGTAAGCAC ((((((....)))..))) were, in that order, -21.3 kcal/mol and 33.4 °C.
The matching figures for GTGTACGAAAGTAATCAC ((((((....)))..))): -18.3 kcal/mol and 30.2 °C.
On to GTGTACGAAAGTATCCAC ((((((....)))..))), for which the folding enthalpy in data set [1] is -18.3 kcal/mol. Moreover, in data set [2], the Tm amounted to 26.4 °C.
The like results for GTGTACGGAAACATACAC (((((.(....).))))) were, in that order, -26 kcal/mol and 36.1 °C.
Consider GTGTACGGAAACGTATAC ((.((((....)))).)), for which the folding enthalpy in data set [1] is -29.1 kcal/mol. Moreover, the Tm in data set [2] is 46.6 °C.
The like results for GTGTACGGAAACGTATGC (..((((....))))..) were, in that order, -26.7 kcal/mol and 39.5 °C.
GTGTACGGAAACGTGTAC ((..(((....)))..)): the folding enthalpy in data set [1] is -20.4 kcal/mol. Also, the Tm in data set [2] was found to be 35.2 °C.
For the sequence GTGTAGGGAAACCCACAC ((((.((....)).)))), the folding enthalpy in data set [1] is -24.5 kcal/mol. In data set [2], the Tm turned out to be 45.8 °C.
Regarding GTGTATCGAAAGATTCAC (((.(((....))).))), in data set [1], the folding enthalpy was -36.9 kcal/mol. The Tm in data set [2] worked out at 44.7 °C.
The matching figures for GTGTATGGAAACATGCAC (((.(((....))).))): -33.9 kcal/mol and 48.9 °C.
Turning to GTGTCACGAAAGTGCAC (((.(((....)))))), the folding enthalpy in data set [1] was -26 kcal/mol. In data set [2], the Tm stood at 53.5 °C.
The like results for GTGTCACGAAAGTGGCAC (((.(((....))).))) were, in that order, -37.1 kcal/mol and 67.3 °C.
The like results for GTGTCAGAAATGACAC ((((((....)))))) were, in that order, -35.9 kcal/mol and 56.4 °C.
The like results for GTGTCAGCGAAAGCTCAC (((..(((....)))))) were, in that order, -15.3 kcal/mol and 39 °C.
With GTGTCCCGAAAGGGCCAC (((.(((....))).))), in data set [1], the folding enthalpy was -23.8 kcal/mol. For the same sequence, the Tm in data set [2] is 56.4 °C.
The matching figures for GTGTCCGAAAGGACCAC ((((((....))).))): -10.2 kcal/mol and 48.5 °C.
Turning to GTGTCCGAAAGGAGGCAC ((((((....)))..))), in data set [1], the folding enthalpy was -20.6 kcal/mol. Also, the Tm in data set [2] amounted to 39.5 °C.
For GTGTCCGAAAGGATACAC ((((((....)))..))), the folding enthalpy in data set [1] was -18.7 kcal/mol. Besides, the Tm in data set [2] is 49 °C.
The like results for GTGTCCGAAAGGATCAC ((((((....))).))) were, in that order, -25.2 kcal/mol and 51 °C.
The matching figures for GTGTCCGGAAACGGACGC (.(((((....))))).): -14.6 kcal/mol and 62.5 °C.
As for GTGTCGGAAACGACAC ((((((....)))))), the folding enthalpy in data set [1] was -30.9 kcal/mol. The Tm in data set [2] stood at 69.2 °C.
The like results for GTGTCGGGAAACCGATAC ((.((((....)))).)) were, in that order, -28.6 kcal/mol and 52.1 °C.
